Experimental data from ChEMBL document CHEMBL1828575, “Design, synthesis and antiproliferative activities of biarylolefins based on polyhydroxylated and carbohydrate scaffolds” (Eur J Med Chem, 2011).

How the values were obtained:
Assay type in all cases: functional
[1] = system: HCT-15; experiment: Cytotoxicity against human HCT15 cells assessed as cellular growth at 10 uM after 48 hrs by SRB assay
In short: (§1)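 NCI60 single-dose screen of cells in RPMI 1640 with 5% FBS and 2 mM L-glutamine, preincubated 24 h at 37 °C, 5% CO₂. Cells were then exposed 48 h to compound added from DMSO stock. TCA-fixed, stained with 0.4% SRB in 1% acetic acid, dye solubilised in 10 mM Tris base and read at 515 nm. Growth is given as percent of untreated control.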

[2] = system: UACC-257; experiment: Cytotoxicity against human UACC257 cells assessed as cellular growth at 10 uM after 48 hrs by SRB assay
In short: (§2)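 NCI-60 panel lines grown in RPMI 1640 with 5% FBS and 2 mM L-glutamine. Plated at 5000–40,000 cells/well and preincubated 24 h at 37 °C, 5% CO₂, with time-zero plates fixed in TCA. Compounds, dissolved in DMSO and diluted in medium, were applied for 48 h. Cells were TCA-fixed (10% final for adherent, 16% for suspension) and stained with 0.4% SRB in 1% acetic acid. Dye was solubilised in 10 mM Tris base and read at 515 nm; growth was expressed as a percentage of untreated control.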

[3] = system: SK-MEL-5; experiment: Cytotoxicity against human SK-MEL-5 cells assessed as cellular growth at 10 uM after 48 hrs by SRB assay; in short: as §2
[4] = system: HT-29; experiment: Antiproliferative activity against human HT-29 cells after 48 hrs by SRB assay; details: HT-29, 48 h
In short: (§3)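 NCI60 panel in RPMI 1640 with 5% FBS and 2 mM L-glutamine. Cells were plated at 5000–40,000/well by doubling time, held 24 h, then time-zero plates were TCA-fixed. Five concentrations (10-fold or half-log dilutions of DMSO stocks) were applied for 48 h at 37 °C, 5% CO2. Cells were fixed with cold TCA (10% final adherent, 16% suspension) and stained with 0.4% SRB. Bound dye was dissolved in 10 mM Tris and read at 515 nm. GI50, TGI and LC50 were calculated per line.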

[5] = system: MDA-MB-468; experiment: Antitumor activity against human MDA-MB-468 cells after 48 hrs by SRB assay; details: MDA-MB-468, 48 h; in short: as §3
[6] = system: NCI-H23; experiment: Cytotoxicity against human NCI-H23 cells assessed as cellular growth at 10 uM after 48 hrs by SRB assay; in short: as §2
[7] = system: K562; experiment: Antitumor activity against human K562 cells after 48 hrs by SRB assay; details: K562, 48 h; in short: as §3
[8] = system: NCI-H460; experiment: Antitumor activity against human NCI-H460 cells after 48 hrs by SRB assay; details: NCI-H460, 48 h; in short: as §3
[9] = system: NCI-H322M; experiment: Antitumor activity against human NCI-H322M cells after 48 hrs by SRB assay; in short: as §3
[10] = system: SK-OV-3; experiment: Antitumor activity against human SKOV3 cells after 48 hrs by SRB assay; details: SK-OV-3, 48 h
In short: (§4)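 NCI60 panel cells grown in RPMI 1640 with 5% FBS and 2 mM L-glutamine, plated at 5000–40,000 cells/well and preincubated 24 h at 37 °C, 5% CO₂. Compound was added from DMSO at five concentrations, 10-fold or 1/2 log dilutions, then incubated 48 h.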

[11] = system: NCI-H522; experiment: Antitumor activity against human NCI-H522 cells after 48 hrs by SRB assay; details: NCI-H522, 48 h; in short: as §3
[12] = system: SN12C; experiment: Antitumor activity against human SN12C cells after 48 hrs by SRB assay; in short: as §4
[13] = system: SR; experiment: Antitumor activity against human SR cells after 48 hrs by SRB assay; in short: as §4
[14] = system: HOP-62; experiment: Cytotoxicity against human HOP62 cells assessed as cellular growth at 10 uM after 48 hrs by SRB assay; in short: as §1
[15] = system: SF-268; experiment: Antitumor activity against human SF268 cells after 48 hrs by SRB assay; details: SF-268, 48 h; in short: as §3
[16] = system: T47D; experiment: Antitumor activity against human T47D cells after 48 hrs by SRB assay; in short: as §4
[17] = system: SF-295; experiment: Antitumor activity against human SF295 cells after 48 hrs by SRB assay; details: SF-295, 48 h; in short: as §3
[18] = system: SK-OV-3; experiment: Cytotoxicity against human SKOV3 cells assessed as cellular growth at 10 uM after 48 hrs by SRB assay; in short: as §2
[19] = system: HCC 2998; experiment: Antitumor activity against human HCC2998 cells after 48 hrs by SRB assay; details: HCC 2998, 48 h; in short: as §3
[20] = system: A549; experiment: Cytotoxicity against human A549 cells assessed as cellular growth at 10 uM after 48 hrs by SRB assay; in short: as §1
[21] = system: UO-31; experiment: Cytotoxicity against human UO31 cells assessed as cellular growth at 10 uM after 48 hrs by SRB assay; in short: as §2
[22] = read-out: pLC50 (the source's name) (converted)
[23] = read-out: LC50 (the source's name)

With `COc1ccc(/C(=C2\O[C@@H]([C@H]3COC(C)(C)O3)[C@H]3OC(C)(C)O[C@@H]23)c2cc(OC)c(OC)c(OC)c2)cc1O` the Activity [1] was 32.51%, the Activity [2] was 126.04% and the Activity [3] was 61.79%. The LC50 (50% net cell kill) [4] was > 100 µM, the GI50 ([4]; read-out: GI50) was 4.1 µM and the TGI ([4]; read-out: TGI) was 17.8 µM. For the same compound, the GI50 ([4]; read-out: pGI50 (converted)) was 4.07 µM, the CC50 [4, 22] was > 100 µM and the TGI ([4]; read-out: pTGI (converted)) was 17.8 µM. For the same compound, the GI50 ([5]; read-out: GI50) was 17.8 µM, the CC50 [5, 23] was > 100 µM and the TGI ([5]; read-out: TGI) was 63.6 µM. The GI50 ([5]; read-out: pGI50 (converted)) was 25.7 µM, the CC50 [5, 22] was > 100 µM and the TGI ([5]; read-out: pTGI (converted)) was 63.1 µM. For the same compound, the Activity [6] was 81.18%, the GI50 ([7]; read-out: GI50) was 6.28 µM and the CC50 [7, 23] was > 100 µM. For the same compound, the TGI ([7]; read-out: TGI) was > 100 µM, the GI50 ([7]; read-out: pGI50 (converted)) was 6.31 µM and the CC50 [7, 22] was > 100 µM. For the same compound, the TGI ([7]; read-out: pTGI) was > 100 µM, the GI50 ([8]; read-out: GI50) was 29.3 µM and the CC50 [8, 23] was > 100 µM. For the same compound, the TGI ([8]; read-out: TGI) was > 100 µM, the GI50 ([8]; read-out: pGI50 (converted)) was 29.5 µM and the CC50 [8, 22] was > 100 µM. The TGI ([8]; read-out: pTGI) was > 100 µM, the GI50 ([9]; read-out: GI50) was 9.6 µM and the CC50 [9, 23] was > 100 µM. For the same compound, the TGI ([9]; read-out: TGI) was > 100 µM, the GI50 ([9]; read-out: pGI50 (converted)) was 9.55 µM and the CC50 [9, 22] was > 100 µM. For the same compound, the TGI ([9]; read-out: pTGI) was > 100 µM, the GI50 ([10]; read-out: GI50) was 12.6 µM and the CC50 [10, 23] was > 100 µM. The TGI ([10]; read-out: TGI) was 91.7 µM, the GI50 ([10]; read-out: pGI50 (converted)) was 12.6 µM and the CC50 [10, 22] was > 100 µM. For the same compound, the TGI ([10]; read-out: pTGI (converted)) was 91.2 µM, the GI50 [11] was 2.95 µM and the TGI [11] was 7.54 µM. For the same compound, the CC50 [11, 23] was 85.6 µM, the CC50 [12, 23] was > 100 µM and the TGI ([12]; read-out: TGI) was > 100 µM. The GI50 ([12]; read-out: pGI50 (converted)) was 8.91 µM, the CC50 [12, 22] was > 100 µM and the TGI ([12]; read-out: pTGI) was > 100 µM. For the same compound, the GI50 ([13]; read-out: GI50) was 6.1 µM, the CC50 [13, 23] was > 100 µM and the TGI ([13]; read-out: TGI) was > 100 µM. For the same compound, the GI50 ([13]; read-out: pGI50 (converted)) was 6.17 µM, the CC50 [13, 22] was > 100 µM and the TGI ([13]; read-out: pTGI) was > 100 µM. The Activity [14] was 91.26%, the LC50 (concentration killing 50% of cells relative to time zero) [15] was > 100 µM and the GI50 ([15]; read-out: GI50) was 7.96 µM. The TGI ([15]; read-out: TGI) was 53.6 µM, the GI50 ([15]; read-out: pGI50 (converted)) was 7.94 µM and the CC50 [15, 22] was > 100 µM. The TGI ([15]; read-out: pTGI (converted)) was 53.7 µM, the GI50 ([16]; read-out: GI50) was 63.6 µM and the CC50 [16, 23] was > 100 µM. The TGI ([16]; read-out: TGI) was > 100 µM, the GI50 ([16]; read-out: pGI50 (converted)) was 44.7 µM and the CC50 [16, 22] was > 100 µM. The TGI ([16]; read-out: pTGI (converted)) was > 100 µM, the CC50 [17, 23] was > 100 µM and the TGI ([17]; read-out: TGI) was 43.8 µM. For the same compound, the GI50 ([17]; read-out: pGI50 (converted)) was 18.6 µM, the CC50 [17, 22] was > 100 µM and the TGI ([17]; read-out: pTGI (converted)) was 43.7 µM. For the same compound, the Activity [18] was 90.14%, the GI50 ([19]; read-out: GI50) was 31.1 µM and the CC50 [19, 23] was > 100 µM. For the same compound, the TGI ([19]; read-out: TGI) was 80.4 µM, the GI50 ([19]; read-out: pGI50 (converted)) was 30.9 µM and the CC50 [19, 22] was > 100 µM. For the same compound, the TGI ([19]; read-out: pTGI (converted)) was 81.3 µM, the Activity [20] was 80.05% and the Activity [21] was 123.08%.
